Test results taken from ChEMBL document CHEMBL1124962, “Synthesis and structure-affinity of a series of 7 alpha-undecylestradiol derivatives: a potential vector for therapy and imaging of estrogen-receptor-positive cancers” (J Med Chem, 1990).

Key:
[1] = target: T1, Estrogen receptor (Bos taurus) (UniProt Q9XSB5+P49884); assay: Ratio of displacement of 17-beta-[3H]-estradiol from calf uterine estrogen receptor compared to 17-beta-estradiol after 12 hr incubation; type: protein assay
Outline: (§1)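 Calf uterine cytosol (105000g, 60 min, 4 °C spin of homogenate in 5 mM sodium phosphate pH 7.5, 10 mM monothioglycerol, 10% glycerol; 0.68 mg protein in final mix) incubated at 4 °C without DMF with 10⁻⁹ M 17β-[³H]estradiol and nine competitor concentrations (3 × 10⁻¹²–10⁻⁶ M), triplicates. Dextran-coated charcoal separation, supernatant counted. RBA = IC50 ratio of estradiol to competitor ×100, mean of ≥3 experiments.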

[2] = target: T1, Estrogen receptor (Bos taurus); assay: Ratio of displacement of 17-beta-[3H]-estradiol from calf uterine estrogen receptor compared to 17-beta-estradiol after 20 hr incubation; type: protein assay; outline: as §1

relative binding affinity (RBA) [1]	relative binding affinity (RBA) [2]	Structure (SMILES)
0.7	0.7	C[C@]12CC[C@@H]3c4ccc(O)cc4C[C@@H](CCCCCCCCCCCCl)[C@H]3[C@@H]1CC[C@@H]2O
0.04	0.1	C[C@]12CC[C@@H]3c4ccc(O)cc4C[C@@H](CCCCCCCCCCCI)[C@H]3[C@@H]1CC[C@@H]2O
22.1	27.1	C[C@]12CC[C@@H]3c4ccc(O)cc4CC[C@H]3[C@@H]1C[C@@H](I)[C@@H]2O
0.1	0.1	C[C@]12CC[C@@H]3c4ccc(O)cc4C[C@@H](CCCCCCCCCCCOc4ccccc4)[C@H]3[C@@H]1CC[C@@H]2O
0.1	0.09	C[C@]12CC[C@@H]3c4ccc(O)cc4C[C@@H](CCCCCCCCCCCOc4ccc(I)cc4)[C@H]3[C@@H]1CC[C@@H]2O
0.09	0.09	C=CCCCCCCCCC[C@@H]1Cc2cc(O)ccc2[C@H]2CC[C@]3(C)[C@@H](O)CC[C@H]3[C@H]12
2.9	2	C[C@]12CC[C@@H]3c4ccc(O)cc4C[C@@H](CCCCCCCCCCCO)[C@H]3[C@@H]1CC[C@@H]2O
0.05	0.2	C[C@]12CC[C@@H]3c4ccc(O)cc4C[C@@H](CCCCCCCCCCCBr)[C@H]3[C@@H]1CC[C@@H]2O
1.3	1.5	C[C@]12CC[C@@H]3c4ccc(O)cc4C[C@@H](CCCCCCCCCCCF)[C@H]3[C@@H]1CC[C@@H]2O
